Results reported in ChEMBL document CHEMBL4402595, “Discovery of Orally Bioavailable Chromone Derivatives as Potent and Selective BRD4 Inhibitors: Scaffold Hopping, Optimization, and Pharmacological Evaluation” (J Med Chem, 2020).
Calls of active or inactive are those of the source. No cut-off for these calls is given here.

Experiments:
Mus musculus [1] = assay: Antiinflammatory activity in C57BL6/J mouse model of TLR3-induced acute airway inflammation assessed as inhibition of neutrophilic inflammation around small and medium-sized airways at 10 mg/kg, ip pre-treated 1 day before poly(I:C) stimulation followed by compound re-dosing at 10 mg/kg, ip before another poly(I:C) stimulation and measured after 1 day post last poly(I:C) stimulation by …; assay type: functional
[2] = Cmax in Sprague-Dawley rat at 20 mg/kg, po measured after 2 to 26 hrs; assay type: ADME, organism-based; design: dose 20 mg/kg, route oral; conditions: in vivo
Mus musculus [3] = assay: (§1) Antiinflammatory activity in C57BL6/J mouse model of TLR3-induced acute airway inflammation assessed as inhibition of elevated KC levels in BALF at 10 mg/kg, ip pre-treated 1 day before poly(I:C) stimulation followed by compound re-dosing at 10 mg/kg, ip before another poly(I:C) stimulation and measured after 1 day post last poly(I:C) stimulation by cytokine Bio-Plex assay; assay type: functional, organism-based
How it was run: (§2)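 Male C57BL/6J mice, 12 weeks old, 5 per group, dosed 10 mg/kg the day before and again immediately before intranasal poly(I:C) (300 μg in 50 μL PBS). BALF was collected 1 day later by two 1 mL PBS lavages and centrifuged at 800 × g for 5 min at 4 °C. Supernatant cytokines were measured by multiplex bead immunoassay against recombinant standards in triplicate.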

Mus musculus [4] = assay: as §1, with “RANTES” for “KC”; assay type: functional, organism-based
How it was run: as §2

Mus musculus [5] = assay: as §1, with “MCP1” for “KC”, “po” for “ip”; assay type: functional, organism-based
How it was run: as §2

Mus musculus [6] = assay: as §1, with “CIG5 gene expression” for “KC levels”, “lung” for “BALF”, “po” for “ip”, “stimulation” for “stimulation by cytokine Bio-Plex assay”; assay type: functional, organism-based
How it was run: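 Male C57BL/6J mice, 12 weeks old, 5 per group, dosed 10 mg/kg one day before challenge and again immediately before intranasal poly(I:C) (300 μg in 50 μL PBS). Controls were vehicle alone and poly(I:C) alone. Lungs were taken 1 day later. Gene expression in lung tissue was measured by qRT-PCR, normalized to PPIA.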

[7] = target: Bromodomain-containing protein 4 (Homo sapiens, UniProt O60885); assay: Inhibition of BRD4 in poly(I:C)-stimulated human SAECs assessed as reduction in H3K122Ac levels at 10 uM pre-incubated for 24 hrs before poly(I:C) stimulation for 4 hrs by immunofluorescence staining
[8] = AUC (0 to t) in Sprague-Dawley rat at 20 mg/kg, po measured after 2 to 26 hrs; assay type: ADME, organism-based; conditions: in vivo
CYP1A2 = target: T1, CYP1A2 (Homo sapiens, UniProt P05177); assay: Inhibition of CYP1A2 (unknown origin) at 10 uM relative to control; assay type: ADME
T1 sequence (P05177 whole entry): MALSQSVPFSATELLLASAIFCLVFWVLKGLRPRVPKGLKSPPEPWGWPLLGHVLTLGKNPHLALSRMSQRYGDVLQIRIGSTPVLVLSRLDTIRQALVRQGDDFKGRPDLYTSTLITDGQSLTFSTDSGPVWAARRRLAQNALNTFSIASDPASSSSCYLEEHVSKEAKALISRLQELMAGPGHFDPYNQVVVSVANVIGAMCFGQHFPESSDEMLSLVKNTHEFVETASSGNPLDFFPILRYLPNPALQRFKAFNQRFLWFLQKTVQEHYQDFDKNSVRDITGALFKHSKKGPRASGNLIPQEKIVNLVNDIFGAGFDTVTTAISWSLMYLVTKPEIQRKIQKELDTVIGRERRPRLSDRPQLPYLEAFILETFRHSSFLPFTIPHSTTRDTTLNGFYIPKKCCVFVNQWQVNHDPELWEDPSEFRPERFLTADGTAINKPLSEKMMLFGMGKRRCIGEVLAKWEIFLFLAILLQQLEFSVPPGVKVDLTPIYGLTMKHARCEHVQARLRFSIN

CYP2C9 = CYP2C9 (Homo sapiens, UniProt P11712); assay: Inhibition of CYP2C9 (unknown origin) at 10 uM relative to control; assay type: ADME
CYP3A4 [9] = target: T2, CYP3A4 (Homo sapiens, UniProt P08684); assay: Inhibition of CYP3A4 (unknown origin) at 10 uM using midazolam substrate relative to control; assay type: ADME; conditions: probe midazolam
How it was run: (§3)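 The CYP3A4 assay was run with midazolam or with testosterone as substrate.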

CYP3A4 [10] = target: T2, CYP3A4; assay: Inhibition of CYP3A4 (unknown origin) at 10 uM using testosterone substrate relative to control; assay type: ADME; conditions: probe testosterone
How it was run: as §3

[11] = Unbound fraction in human plasma at 2 uM; assay type: ADME, cell-free
[12] = Clearance in mouse liver microsomes; assay type: ADME, Microsome
[13] = Unbound fraction in mouse plasma at 2 uM; assay type: ADME, cell-free
CYP2D6 = CYP2D6 (Homo sapiens, UniProt P10635); assay: Inhibition of CYP2D6 (unknown origin) at 10 uM relative to control; assay type: ADME
CYP2B6 = target: T3, CYP2B6 (Homo sapiens, UniProt P20813); assay: Inhibition of CYP2B6 (unknown origin) at 10 uM relative to control; assay type: ADME
T3 sequence (P20813 whole entry): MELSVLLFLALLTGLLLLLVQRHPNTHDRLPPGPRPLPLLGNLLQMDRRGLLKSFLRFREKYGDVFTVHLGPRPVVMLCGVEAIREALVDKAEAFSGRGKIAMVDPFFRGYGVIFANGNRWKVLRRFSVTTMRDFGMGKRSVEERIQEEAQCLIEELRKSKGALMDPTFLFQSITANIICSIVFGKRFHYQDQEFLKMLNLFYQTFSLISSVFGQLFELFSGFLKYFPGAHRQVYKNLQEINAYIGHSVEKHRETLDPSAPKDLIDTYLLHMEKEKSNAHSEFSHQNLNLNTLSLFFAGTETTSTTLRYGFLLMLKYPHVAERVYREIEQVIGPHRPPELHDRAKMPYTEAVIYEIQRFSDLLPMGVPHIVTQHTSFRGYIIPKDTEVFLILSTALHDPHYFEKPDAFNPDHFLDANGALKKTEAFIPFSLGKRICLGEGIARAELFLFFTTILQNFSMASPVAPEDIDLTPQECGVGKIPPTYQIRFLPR

CYP2C8 = target: T4, CYP2C8 (Homo sapiens, UniProt P10632); assay: Inhibition of CYP2C8 (unknown origin) at 10 uM relative to control; assay type: ADME
T4 sequence (P10632 whole entry): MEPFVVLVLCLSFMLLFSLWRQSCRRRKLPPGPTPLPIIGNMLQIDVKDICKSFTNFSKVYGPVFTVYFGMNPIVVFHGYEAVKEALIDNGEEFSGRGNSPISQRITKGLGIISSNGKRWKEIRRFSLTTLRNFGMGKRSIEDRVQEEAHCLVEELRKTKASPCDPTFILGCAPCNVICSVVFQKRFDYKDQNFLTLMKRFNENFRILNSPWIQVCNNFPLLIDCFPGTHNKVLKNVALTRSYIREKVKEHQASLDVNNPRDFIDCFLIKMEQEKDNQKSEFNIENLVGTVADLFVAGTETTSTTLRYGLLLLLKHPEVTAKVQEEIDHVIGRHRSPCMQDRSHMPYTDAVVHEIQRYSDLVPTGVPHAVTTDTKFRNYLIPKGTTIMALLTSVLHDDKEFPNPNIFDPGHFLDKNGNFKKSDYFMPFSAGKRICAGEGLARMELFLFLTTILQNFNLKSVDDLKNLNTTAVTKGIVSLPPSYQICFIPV

T2 sequence (P08684 whole entry): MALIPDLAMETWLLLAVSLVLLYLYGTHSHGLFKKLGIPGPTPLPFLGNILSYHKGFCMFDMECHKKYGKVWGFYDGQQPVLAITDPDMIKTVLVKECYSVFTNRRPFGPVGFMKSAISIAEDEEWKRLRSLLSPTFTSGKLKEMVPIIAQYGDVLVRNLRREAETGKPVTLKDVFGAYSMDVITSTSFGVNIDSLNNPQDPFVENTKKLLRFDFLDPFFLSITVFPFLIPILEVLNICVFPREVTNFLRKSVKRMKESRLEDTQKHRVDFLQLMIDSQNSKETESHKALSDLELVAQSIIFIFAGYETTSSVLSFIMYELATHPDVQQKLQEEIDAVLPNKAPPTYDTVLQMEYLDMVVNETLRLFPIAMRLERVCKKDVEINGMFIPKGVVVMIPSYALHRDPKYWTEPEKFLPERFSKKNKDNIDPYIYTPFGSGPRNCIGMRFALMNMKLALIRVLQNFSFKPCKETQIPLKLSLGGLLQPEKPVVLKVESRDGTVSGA
CYP2D6, sequence (P10635 whole entry): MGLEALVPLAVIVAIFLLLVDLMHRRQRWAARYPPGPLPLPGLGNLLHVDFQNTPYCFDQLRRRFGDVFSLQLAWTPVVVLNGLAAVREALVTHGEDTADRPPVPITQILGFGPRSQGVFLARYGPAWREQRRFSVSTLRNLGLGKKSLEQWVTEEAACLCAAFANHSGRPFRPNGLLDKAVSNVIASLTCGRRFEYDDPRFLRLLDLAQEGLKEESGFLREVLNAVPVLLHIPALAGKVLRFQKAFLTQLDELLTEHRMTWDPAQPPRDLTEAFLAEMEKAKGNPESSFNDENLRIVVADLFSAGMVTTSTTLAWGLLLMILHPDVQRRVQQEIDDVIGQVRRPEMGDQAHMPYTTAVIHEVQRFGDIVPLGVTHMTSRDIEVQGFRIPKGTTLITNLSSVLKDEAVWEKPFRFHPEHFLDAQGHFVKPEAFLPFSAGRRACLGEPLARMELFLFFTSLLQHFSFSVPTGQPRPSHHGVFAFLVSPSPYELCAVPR
CYP2C9, sequence (P11712 whole entry): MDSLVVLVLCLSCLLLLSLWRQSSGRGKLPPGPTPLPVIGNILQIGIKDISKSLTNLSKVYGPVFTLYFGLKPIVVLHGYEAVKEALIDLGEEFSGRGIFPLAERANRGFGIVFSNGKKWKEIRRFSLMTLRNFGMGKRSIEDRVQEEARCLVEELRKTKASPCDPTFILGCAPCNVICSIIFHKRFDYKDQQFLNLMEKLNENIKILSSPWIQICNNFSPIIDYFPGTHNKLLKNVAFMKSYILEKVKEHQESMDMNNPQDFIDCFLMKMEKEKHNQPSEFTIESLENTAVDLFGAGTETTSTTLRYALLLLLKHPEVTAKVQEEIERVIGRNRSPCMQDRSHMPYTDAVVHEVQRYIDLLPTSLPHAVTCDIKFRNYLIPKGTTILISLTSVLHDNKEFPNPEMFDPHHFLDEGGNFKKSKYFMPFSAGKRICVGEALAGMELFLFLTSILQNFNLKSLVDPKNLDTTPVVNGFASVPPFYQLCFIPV

SMILES | inhibition in vivo at 10 mg/kg (Mus musculus [1]) [%] | Cmax [2] [ng/mL] | inhibition (Mus musculus [3]) | inhibition (Mus musculus [4]) | inhibition (Mus musculus [5]) | inhibition (Mus musculus [6]) | inhibition [7] | AUC(0-t) [8] [ng·h/mL] | inhibition at 10 µM (CYP1A2) [%] | inhibition at 10 µM (CYP2C9) [%] | inhibition at 10 µM (CYP3A4 [9]) [%] | inhibition at 10 µM (CYP3A4 [10]) [%] | Fu [11] [%] | CLH [12] [µL/min/mg] | Fu [13] [%] | inhibition at 10 µM (CYP2D6) [%] | inhibition at 10 µM (CYP2B6) [%] | inhibition at 10 µM (CYP2C8) [%]
COc1cc(OC)c2c(=O)cc(-c3cc(C)c(OC[C@H](O)CN4CCCCC4)c(C)c3)oc2c1 | 100 | 575 | Active | Active | Active | Active | Active | 5170 | – | – | – | – | – | – | – | – | – | –
COc1cc(OC)c2c(=O)cc(-c3cc(C)c(OC[C@H](O)CN4CCN(C)CC4)c(C)c3)oc2c1 | 100 | 606 | Active | Active | Active | Active | – | 4970 | 0 | 1.9 | 9.5 | 8.2 | 17 | 25 | 12 | 0 | 27 | 17
